# Active and inactive are the calls of the source. The rule behind the calls is not given here.
# Columns and labels:
# HeLa [1] = experiment: Inhibition of TEAD (unknown origin) expressed in human HeLa cells up to 150 uM after 6 hrs by nanoluciferase reporter gene assay; type: cell-based
# Procedure, shortened: (§1)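 HeLa cells stably transduced with a lentiviral 8×TEAD-element secreted nanoluciferase reporter were seeded at 2 × 10^4 cells/well and grown 48 h. They were washed and treated with compound for 2 h, washed again and re-treated for 4 h. Secreted nanoluciferase in the conditioned medium was assayed with NanoGlo; n = 3.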
# HeLa [2] = experiment: Cytotoxicity against human HeLa cells assessed as reduction in cell viability by measuring ethidium homodimer-1 uptake up to 150 uM preincubated for 10 mins followed by ethidium homodimer-1 addition measured after 10 mins by fluorescence assay; type: cell-based
# Procedure, shortened: (§2)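 Live/dead cell viability assay in HeLa cells. Maximum death was set by treating cells 10 min with 0.1% Triton-X, then 10 min with 0.4 μM ethidium homodimer-1. Fluorescence was read on a plate reader.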
# HeLa [3] = experiment: Inhibition of TEAD (unknown origin) expressed in human HeLa cells at 100 uM after 6 hrs by nanoluciferase reporter gene assay relative to control; type: cell-based; procedure, shortened: as §1
# HeLa [4] = experiment: Cytotoxicity against human HeLa cells assessed as reduction in cell viability by measuring ethidium homodimer-1 uptake at 100 uM preincubated for 10 mins followed by ethidium homodimer-1 addition measured after 10 mins by fluorescence assay; type: cell-based; procedure, shortened: as §2
# [5] = biological target: T1, Transcriptional enhancer factor TEF-1 (Homo sapiens, UniProt P28347); experiment: Inhibition of human HEK293 cell lysate derived YAP interaction with recombinant GST-tagged human TEAD1 (194 to 411 residues) expressed in Escherichia coli soluBL21 at 200 uM after 18 hrs by Western blot analysis; type: subcellular
# Procedure, shortened: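 GST–TEAD1 (about 5 μg) immobilized on glutathione resin beads, incubated with HEK293 whole-cell lysate containing endogenous YAP at 4 °C for 18 h. Resin washed; bound proteins eluted by boiling in Laemmli buffer. YAP and GST quantified by Western blot (anti-YAP, anti-GST); n = 2.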
# [6] = biological target: T1, Transcriptional enhancer factor TEF-1; experiment: (§3) Inhibition of GFP-tagged YAP1 (unknown origin) interaction with myc-tagged human TEAD1 expressed in human HeLa cells by measuring GFP-Trap at 200 uM incubated for 30 mins with myc-tagged human TEAD1 lysate followed by GFP-tagged YAP1 lysate addition measured after 30 mins by Western blot based immunoprecipitation assay; type: cell-based
# Procedure, shortened: (§4)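 Myc-TEAD1 and GFP-YAP1 were expressed separately in transfected HeLa cells, and pooled cytosolic plus nuclear extracts were prepared. The myc-TEAD extract was incubated 30 min on ice with 200 μM compound, then an equal volume of GFP-YAP lysate was added for another 30 min. Complexes were pulled down with GFP-Trap or Myc-Trap beads and quantified by Western blot; n = 3.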
# [7] = biological target: T1, Transcriptional enhancer factor TEF-1; experiment: as §3, with “myc-TRAP” for “GFP-Trap”; type: cell-based; procedure, shortened: as §4
# [8] = biological target: T1, Transcriptional enhancer factor TEF-1; experiment: Inhibition of NL-tagged YAP (unknown origin) interaction with myc-tagged human TEAD1 preincubated for 1 hr followed by NL-tagged YAP addition by NanoGlo assay
# Procedure, shortened: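 Myc-TEAD1 from transfected HeLa lysate was captured with anti-myc antibody on protein-G-coated 96-well plates. Wells were pretreated with compound in PBS for 1 h at 4 °C, then co-incubated with lysate from HeLa cells expressing YAP–nanoluciferase. After four PBS washes, bound YAP–NL was read with NanoGlo.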
# HeLa [9] = experiment: Inhibition of TEAD in human HeLa cells assessed as reduction in CCN1 m-RNA expression incubated for 2 hrs followed by compound wash out and re-treatment for 4 hrs by NanoGlo assay; type: cell-based
# HeLa [10] = experiment: Inhibition of TEAD in human HeLa cells assessed as reduction in CTGF m-RNA expression incubated for 2 hrs followed by compound wash out and re-treatment for 4 hrs by NanoGlo assay; type: cell-based
# Rattus norvegicus [11] = species: Rattus norvegicus; experiment: Inhibition of TEAD in rat VSMC assessed as reduction in CCN1 m-RNA expression incubated for 2 hrs followed by compound wash out and re-treatment for 4 hrs by NanoGlo assay
# Rattus norvegicus [12] = species: Rattus norvegicus; experiment: Inhibition of TEAD in rat VSMC assessed as reduction in CTGF m-RNA expression incubated for 2 hrs followed by compound wash out and re-treatment for 4 hrs by NanoGlo assay
# HeLa [13] = experiment: Inhibition of TNT1 m-RNA expression in human HeLa cells up to 80 uM incubated for 2 hrs followed by compound wash out and re-treatment for 4 hrs by NanoGlo assay; type: functional, cell-based
# VSMC [14] = experiment: Inhibition of TNT1 m-RNA expression in rat VSMC up to 80 uM incubated for 2 hrs followed by compound wash out and re-treatment for 4 hrs by NanoGlo assay; type: functional, cell-based
# HeLa [15] = experiment: Inhibition of 36B4 m-RNA expression in human HeLa cells up to 80 uM incubated for 2 hrs followed by compound wash out and re-treatment for 4 hrs by NanoGlo assay; type: functional, cell-based
# VSMC [16] = experiment: Inhibition of 36B4 m-RNA expression in rat VSMC up to 80 uM incubated for 2 hrs followed by compound wash out and re-treatment for 4 hrs by NanoGlo assay; type: functional, cell-based
# VSMC [17] = experiment: Antiproliferative activity against rat VSMC assessed as reduction in EdU incorporation after 24 hrs by Hoechst 33342 staining-based fluorescence assay; type: functional, cell-based
# Procedure, shortened: (§5)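 Click-iT EdU assay. Cells were treated with compound for 24 h total, with 10 μM EdU present for the final labeling period. Cells were then fixed in 4% formaldehyde, stained for EdU and counterstained with Hoechst 33342 for 20 min. EdU-positive nuclei were counted in at least three fields per well; n = 4.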
# HeLa [18] = experiment: Antiproliferative activity against human HeLa cells assessed as reduction in EdU incorporation after 24 hrs by Hoechst 33342 staining-based fluorescence assay; type: functional, cell-based; procedure, shortened: as §5
# VSMC [19] = experiment: Antimigratory activity in rat VSMC incubated for overnight followed by media replacement and measured every hour for 24 hrs by phase contrast microscopic analysis; type: functional, cell-based
# Procedure, shortened: (§6)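 IncuCyte real-time scratch wound assay. Cells were seeded in 96-well plates and grown 36 h, then pretreated overnight with compound. Wells were scratched and the medium was replaced with compound-containing medium. Phase-contrast images of the wound were taken hourly for 24 h and relative wound confluence was calculated; n = 4.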
# HeLa [20] = experiment: Antimigratory activity in human HeLa cells incubated for overnight followed by media replacement and measured every hour for 24 hrs by phase contrast microscopic analysis; type: functional, cell-based; procedure, shortened: as §6
# HeLa [21] = experiment: Cytotoxicity against human HeLa cells assessed as reduction in cell viability by measuring ethidium homodimer-1 uptake at 60 uM preincubated for 10 mins followed by ethidium homodimer-1 addition measured after 10 mins by fluorescence assay; type: cell-based; procedure, shortened: as §2
# [22] = Inhibition of TEAD (unknown origin) expressed in human HeLa cells after 6 hrs by nanoluciferase reporter gene assay; type: cell-based; procedure, shortened: as §1
# T1 sequence (P28347 whole entry, the tested form may be a part): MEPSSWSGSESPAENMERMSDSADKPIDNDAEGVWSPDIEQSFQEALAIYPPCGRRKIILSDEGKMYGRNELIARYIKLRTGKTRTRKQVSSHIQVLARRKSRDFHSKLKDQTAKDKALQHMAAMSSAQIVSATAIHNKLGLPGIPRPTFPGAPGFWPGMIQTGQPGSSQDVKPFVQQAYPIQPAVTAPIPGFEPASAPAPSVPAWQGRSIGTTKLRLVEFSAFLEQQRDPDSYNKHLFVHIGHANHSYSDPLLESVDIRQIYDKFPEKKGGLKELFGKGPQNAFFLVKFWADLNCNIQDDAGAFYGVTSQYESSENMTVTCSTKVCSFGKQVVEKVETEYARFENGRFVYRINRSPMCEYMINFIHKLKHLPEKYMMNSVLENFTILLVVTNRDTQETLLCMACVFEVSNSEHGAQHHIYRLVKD
smiles,measurement,setting,value
O=C(O)c1ccco1,inhibition,HeLa [1],inactive
same,Activity,HeLa [2],Non-Toxic
COc1ccc2nc(NC3=NCN(Cc4ccco4)CN3)nc(C)c2c1,inhibition,HeLa [3],> 60%
same,Activity,HeLa [4],Non-Toxic
OCC(O)CN1CCNCC1 (stereo not given),inhibition,HeLa [1],inactive
same,Activity,HeLa [2],Non-Toxic
CCc1nc(C)nc(Oc2ccc(OCCOc3ccc(C)cc3C)nn2)n1,inhibition,HeLa [3],> 60%
same,Activity,HeLa [4],Non-Toxic
O=C(NCCn1ncc2c(N3CCN(c4ncccn4)CC3)ncnc21)C12CC3CC(CC(C3)C1)C2,inhibition,HeLa [3],> 60%
same,Activity,HeLa [4],Non-Toxic
Cc1ccc2c(c1)c1c3n2CCN(C[C@H](O)CN2CCN(C(=O)c4ccco4)CC2)[C@@H]3CCC1,inhibition,HeLa [3],> 60%
same,Activity,HeLa [4],Non-Toxic
same,inhibition,[5],Active
same,inhibition,[6],Active
same,inhibition,[7],Active
same,inhibition,[8],Dose-dependent effect
same,inhibition,HeLa [9],Dose-dependent effect
same,inhibition,HeLa [10],Dose-dependent effect
same,inhibition,Rattus norvegicus [11],Dose-dependent effect
same,inhibition,Rattus norvegicus [12],Dose-dependent effect
same,inhibition,HeLa [13],inactive
same,inhibition,VSMC [14],inactive
same,inhibition,HeLa [15],inactive
same,inhibition,VSMC [16],inactive
same,Activity,VSMC [17],Dose-dependent effect
same,Activity,HeLa [18],Dose-dependent effect
same,Activity,VSMC [19],Dose-dependent effect
same,Activity,HeLa [20],Dose-dependent effect
same,Activity,HeLa [21],Non-Toxic
same,IC50,[22],110 µM
